Five compounds from ChEMBL document CHEMBL4251710, “Antibacterial Muraymycins from Mutant Strains of Streptomyces sp. NRRL 30471” (J Nat Prod, 2018) can be followed below.

Molecules are shown by their SMILES. In brackets after ≈: the same amount, converted by molar mass.

The target of assay [1] is T1, Phospho-N-acetylmuramoyl-pentapeptide-transferase (Staphylococcus aureus, UniProt P0C1R8).
T1 sequence (P0C1R8 whole entry): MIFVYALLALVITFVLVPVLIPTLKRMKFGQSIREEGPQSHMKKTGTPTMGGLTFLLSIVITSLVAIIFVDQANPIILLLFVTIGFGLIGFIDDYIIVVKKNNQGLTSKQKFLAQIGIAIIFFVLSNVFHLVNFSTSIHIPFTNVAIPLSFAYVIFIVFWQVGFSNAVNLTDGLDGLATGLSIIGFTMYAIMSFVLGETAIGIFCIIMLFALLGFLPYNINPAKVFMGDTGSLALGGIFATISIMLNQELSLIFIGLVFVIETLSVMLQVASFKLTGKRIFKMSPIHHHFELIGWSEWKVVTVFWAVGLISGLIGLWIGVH
In words: Inhibition of Staphylococcus aureus MraY expressed in Escherichia coli membrane using Park's nucleotide as substrate pretreated for 30 mins followed by substrate addition measured up to 2 mins by fluorescence assay. Format: cell membranes.

Assay [2] deals with Staphylococcus aureus. In words: Antimicrobial activity against Staphylococcus aureus subsp. aureus str. Newman after 16 hrs by resazurin dye based assay. It is filed as functional. The gist of the method: (§1)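 Overnight cultures (16 h, 37 °C) were diluted 1000-fold, grown to OD600 0.4, then diluted 1000-fold again. Cells were exposed to serially diluted compound from a top final concentration of 256 or 32 μg/mL, against a 1% DMSO or water control. Plates were incubated 16 h at 37 °C, read at OD600 normalised to control, then given resazurin for 3 h. The MIC was the lowest concentration inhibiting growth.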

The test system of assay [3] is Escherichia coli. In words: Antimicrobial activity against tolC deficient Escherichia coli JW5503 after 16 hrs by resazurin dye based assay. It is filed as functional. As to conditions: JW5503, 16 h. A digest of the protocol: as §1
Assay [4] has as its system Escherichia coli. Kind of assay: Antimicrobial activity against Escherichia coli BL21(DE3) after 16 hrs by resazurin dye based assay. It is filed as functional. A digest of the protocol: as §1
Assay [5] deals with T2, Phospho-N-acetylmuramoyl-pentapeptide-transferase (Aquifex aeolicus (strain VF5), UniProt O66465).
T2 sequence (O66465 whole entry): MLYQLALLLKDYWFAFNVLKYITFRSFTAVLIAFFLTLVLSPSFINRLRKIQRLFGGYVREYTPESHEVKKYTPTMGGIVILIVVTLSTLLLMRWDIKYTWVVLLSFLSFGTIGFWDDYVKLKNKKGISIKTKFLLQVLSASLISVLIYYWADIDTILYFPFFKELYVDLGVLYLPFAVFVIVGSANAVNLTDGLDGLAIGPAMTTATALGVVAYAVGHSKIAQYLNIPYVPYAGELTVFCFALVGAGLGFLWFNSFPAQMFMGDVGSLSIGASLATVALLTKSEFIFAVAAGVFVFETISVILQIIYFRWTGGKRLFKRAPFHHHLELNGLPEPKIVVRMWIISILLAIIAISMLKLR
Kind of assay: Inhibition of Aquifex aeolicus MraY expressed in Escherichia coli C41(DE3) using Park's nucleotide as substrate pretreated for 30 mins followed by substrate addition measured up to 2 mins by fluorescence assay. The gist of the method: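 Purified His-MBP-tagged AaMraY was expressed in E. coli C41(DE3), extracted with DDM, purified on cobalt resin, protease-cleaved and gel-filtered in DM. The enzyme (1 μL at 0.1 mg/mL) was preincubated 30 min at room temperature with inhibitor, undecaprenyl phosphate, pH 7.5 Tris, KCl, MgCl2, 0.1% Triton X-100 and 0–5% DMSO. Dansylated Park's nucleotide was then added. Fluorescence (ex 355/em 520 nm) was followed, and the rate was taken from a linear fit over 0–2 min.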

The subject of assay [6] is Staphylococcus aureus. Kind of assay: Antimicrobial activity against Staphylococcus aureus infected in mouse. It is filed as functional.
For assay [7], the system named is Escherichia coli. Kind of assay: Antimicrobial activity against Escherichia coli harboring imp mutant. Format: functional.

As for `CO[C@H]1[C@H](O[C@H]([C@H]2O[C@@H](n3ccc(=O)[nH]c3=O)[C@H](O)[C@@H]2O)[C@H](NCCCNC(=O)[C@@H](NC(=O)[C@@H](NC(=O)N[C@H](C(=O)O)C(C)C)[C@@H]2CCNC(=N)N2)[C@@H](O)C(C)C)C(=O)O)O[C@H](CN)[C@H]1O`, the concentration for half-maximal inhibition (IC50) in assay [1] came to 0.0157 nM; in assay [5], 0.35 nM. The MIC against Staphylococcus aureus [2] was more than 32 µg/mL; in the assay with Escherichia coli [3], 1 µg/mL (≈ 1.06 µM); against Escherichia coli [4], 8 µg/mL (≈ 8.46 µM).
Taken in the same sequence, the figures for `CO[C@H]1[C@H](O[C@H]([C@H]2O[C@@H](n3ccc(=O)[nH]c3=O)[C@H](O)[C@@H]2O)[C@H](NCCCNC(=O)[C@@H](NC(=O)[C@@H](NC(=O)N[C@H](C(=O)O)C(C)C)[C@@H]2CCNC(=N)N2)[C@@H](OC(=O)CCCCCCCCCCC(C)C)C(C)C)C(=O)O)O[C@H](CN)[C@H]1O` were 0.0221 nM, 0.32 nM, 6 µg/mL (≈ 5.19 µM), 2 µg/mL (≈ 1.73 µM) and 32 µg/mL (≈ 27.7 µM).
`CO[C@H]1[C@H](O[C@H]([C@H]2O[C@@H](n3ccc(=O)[nH]c3=O)[C@H](O)[C@@H]2O)[C@H](NCCCNC(=O)[C@@H](NC(=O)[C@@H](NC(=O)N[C@H](C(=O)O)C(C)C)[C@@H]2CCNC(=N)N2)[C@@H](OC(=O)CCCCCCCCCCCCN(O)C(=N)N)C(C)C)C(=O)O)O[C@H](CN)[C@H]1O`: it took a dose of 1.1 mg/kg to reach the 50% effect level in the assay on Staphylococcus aureus [6] (ED50). In addition, the MIC against Escherichia coli [7] is less than 0.03 µg/mL.
Turning to `CO[C@H]1[C@H](O[C@H]([C@H]2O[C@@H](n3ccc(=O)[nH]c3=O)[C@H](O)[C@@H]2O)[C@H](NCCCNC(=O)[C@@H](NC(=O)[C@@H](NC(=O)N[C@H](C(=O)O)C(C)C)[C@@H]2CCNC(=N)N2)[C@@H](O)C(C)C)C(=O)O)O[C@H](CNC(C)=O)[C@H]1O`, the 50% inhibitory concentration (IC50) in assay [1] is 0.093 nM; in assay [5], 1.8 nM. Moreover, the values for the MIC against Staphylococcus aureus [2], against Escherichia coli [3] and against Escherichia coli [4] were more than 32 µg/mL, 16 µg/mL (≈ 16.2 µM) and 256 µg/mL (≈ 259 µM), respectively.
Regarding `CO[C@H]1[C@H](O[C@H]([C@H]2O[C@@H](n3ccc(=O)[nH]c3=O)[C@H](O)[C@@H]2O)[C@H](NCCCNC(=O)[C@@H](NC(=O)[C@@H](NC(=O)N[C@H](C(=O)O)C(C)C)[C@@H]2CCNC(=N)N2)[C@@H](OC(=O)CCCCCCCCCCCCC(C)C)C(C)C)C(=O)O)O[C@H](CN)[C@H]1O`, the IC50 in assay [1] stood at 0.004 nM. Besides, the results for the MIC against Staphylococcus aureus [2], in the assay with Escherichia coli [3] and against Escherichia coli [4] were 2 µg/mL (≈ 1.69 µM), 4 µg/mL (≈ 3.38 µM) and 64 µg/mL (≈ 54 µM), respectively.
